For one data set, the system named is Candida parapsilosis. In words: Antifungal activity against Candida parapsilosis cgmcc2.3989 measured after 48 hrs by broth microdilution method. The data set is classed as functional. The settings on record: Lodderomyces parapsilosis, cgmcc2.3989, 48 h. The procedure, abridged: (§1)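 Modified CLSI M27-A2 microdilution. Yeast colonies were diluted in MOPS-buffered RPMI 1640 to a final (0.5–1) × 10^3 CFU mL−1 and mixed with an equal volume of peptide serially diluted in 0.2% BSA. After 48 h at 28 °C, MIC was read at A492 as the lowest concentration inhibiting 95% of growth. At least three independent experiments, each with three technical replicates.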
On the technique in general: Broth dilution looks for growth in wells or tubes with falling amounts of substance.

The subject of data set [1] is Staphylococcus aureus. Nature of the data set: Bactericidal activity against Staphylococcus aureus ATCC 29213 incubated for 24 hrs followed by replating on agar plate and measured after overnight incubation. It is filed as functional. Conditions: ATCC 29213, 24 h, read-out: MBC>99.9. The procedure, abridged:
(§2)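 After the 24 h, 37 °C MHB microdilution MIC assay, 50 μL from each well was plated on agar and incubated overnight. MBC taken as lowest peptide concentration killing >99.9% of cells. At least three independent experiments, each with three technical replicates.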

For data set [2], the system named is Staphylococcus aureus. In words: Bactericidal activity against Staphylococcus aureus ATCC 25923 incubated for 24 hrs followed by replating on agar plate and measured after overnight incubation. Conditions: ATCC 25923, 24 h, read-out: MBC>99.9. It is filed as functional. In a few lines: as §2
Data set [3] deals with Escherichia coli. Nature of the data set: Antibacterial activity against Escherichia coli ATCC 25922 measured after 18 to 24 hrs in presence of MgCl2. The data set is classed as functional.
Data set [4] has as its system Escherichia coli. In words: Antibacterial activity against Escherichia coli ATCC 25922 measured after 18 to 24 hrs in presence of NaCl. It is filed as functional.
The test system of data set [5] is Staphylococcus aureus. In words: Antibacterial activity against methicillin-resistant Staphylococcus aureus ATCC 43300 measured after 24 hrs. It is filed as functional. The settings on record: ATCC 43300, 24 h. In a few lines:
(§3)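 Broth microdilution modified from NCCLS. Mid-log bacteria at (0.5–1) × 10^5 CFU mL−1 in MHB, mixed with peptides serially diluted in 0.2% BSA. Incubated 24 h at 37 °C, read at A492. MIC taken as lowest concentration giving 95% growth inhibition. At least three independent experiments, each with three technical replicates.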

Data set [6] relates to Salmonella typhimurium. In words: Antibacterial activity against Salmonella typhimurium ATCC 14028 measured after 24 hrs. It is filed as functional, Salmonella enterica subsp. enterica serovar Typhimurium. Conditions: Salmonella enterica, ATCC 14028, 24 h. The procedure, abridged:
(§4)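 Broth microdilution adapted from NCCLS. Mid-log bacteria were diluted in MHB to a final (0.5–1) × 10^5 CFU mL−1. Peptides were serially diluted in 0.2% BSA and mixed with an equal volume of cells. After 24 h at 37 °C, MIC was read at A492 as the lowest concentration inhibiting 95% of growth. At least three independent experiments, each with three technical replicates.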

The test system of data set [7] is Staphylococcus aureus. In words: Antibacterial activity against Staphylococcus aureus ATCC 29213 measured after 18 to 24 hrs in presence of CaCl2. The data set is classed as functional.
The test system of data set [8] is Candida albicans. Nature of the data set: Antifungal activity against Candida albicans cgmcc2.2086 measured after 48 hrs by broth microdilution method. The data set is classed as functional. Conditions: cgmcc2.2086, 48 h. The procedure, abridged:
as §1

In another data set the test system is Erythrocyte. Nature of the data set: Hemolytic activity in human RBC measured after 1 hr. The data set is classed as ADME, cell-based. In a few lines:
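Fresh healthy-donor human erythrocytes at ~1% (v/v) in PBS pH 7.4, mixed 1:1 with peptide (1–128 µM), 1 h at 37 °C. After centrifugation at 1000×g, supernatant hemoglobin read at 576 nm. Untreated cells set 0% and 0.1% Triton X-100 set 100%. MHC defined as the concentration giving >10% hemolysis. Three or more independent experiments, triplicates.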

Data set [9] relates to Escherichia coli. In words: Bactericidal activity against Escherichia coli K88 incubated for 24 hrs followed by replating on agar plate and measured after overnight incubation. The data set is classed as functional. Conditions: K88, 24 h, read-out: MBC>99.9. The procedure, abridged: (§5)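 Mid-log bacteria diluted in MHB to (0.5–1) × 10^5 CFU/mL and mixed 1:1 with peptide serially diluted in 0.2% BSA. After 24 h at 37 °C, 50 μL of each mixture was plated on agar and incubated overnight. MBC taken as the lowest concentration killing >99.9% of cells. At least three independent experiments, each with three technical replicates.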

The subject of data set [10] is Escherichia coli. In words: Bactericidal activity against Escherichia coli ATCC 25922 incubated for 24 hrs followed by replating on agar plate and measured after overnight incubation. Conditions: ATCC 25922, 24 h, read-out: MBC>99.9. It is filed as functional. In a few lines:
(§6)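 After the 24 h, 37 °C MHB microdilution (0.5–1 × 10^5 CFU mL−1 inoculum, peptides diluted in 0.2% BSA), 50 μL from each well was plated on agar and incubated overnight. MBC was taken as the lowest concentration killing >99.9% of cells. Three or more independent experiments, each with triplicate technical replicates.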

Data set [11] deals with Escherichia coli. In words: Antibacterial activity against Escherichia coli UB1005 measured after 24 hrs. It is filed as functional. The settings on record: UB1005, 24 h. The procedure, abridged: as §4
Data set [12] is described as follows: Therapeutic index, ratio of MHC10 for hemolytic activity in human RBC to MIC95 against Candida parapsilosis cgmcc2.3989. It is filed as toxicity. The settings on record: human red blood cells (erythrocytes), read-out: TI. In a few lines: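 Therapeutic index = MHC divided by MIC. MHC is the lowest concentration giving >10% lysis of human RBC (1 h, 37 °C, 1-128 µM, A576). MIC is 95% growth inhibition by broth microdilution: bacteria in MHB 24 h at 37 °C; Candida in MOPS-buffered RPMI 1640 at (0.5–1) × 10^3 CFU mL−1, 48 h at 28 °C.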

Data set [13] has as its system Candida albicans. Nature of the data set: Antifungal activity against Candida albicans cgmcc2.2086 measured after 48 hrs in presence of KCl by broth microdilution method. It is filed as functional. Conditions: cgmcc2.2086, 48 h.
The subject of data set [14] is Salmonella typhimurium. Nature of the data set: Bactericidal activity against Salmonella typhimurium C7731 incubated for 24 hrs followed by replating on agar plate and measured after overnight incubation. Conditions: Salmonella enterica, C7731, 24 h; read-out: MBC>99.9. It is filed as functional, Salmonella enterica subsp. enterica serovar Typhimurium. The procedure, abridged:
as §5

In data set [15] the test system is Escherichia coli. In words: Antibacterial activity against Escherichia coli ATCC 25922 measured after 18 to 24 hrs in presence of ZnCl2. It is filed as functional.
Data set [16] has as its system Staphylococcus aureus. In words: Antibacterial activity against Staphylococcus aureus ATCC 29213 measured after 24 hrs. Conditions: ATCC 29213, 24 h. The data set is classed as functional. The procedure, abridged:
as §3

The subject of data set [17] is Candida albicans. In words: Antifungal activity against Candida albicans cgmcc2.2086 measured after 48 hrs in presence of CaCl by broth microdilution method. It is filed as functional. The settings on record: cgmcc2.2086, 48 h.
Data set [18] relates to Staphylococcus epidermidis. Nature of the data set: Bactericidal activity against Staphylococcus epidermidis ATCC 12228 incubated for 24 hrs followed by replating on agar plate and measured after overnight incubation. The data set is classed as functional. The settings on record: ATCC 12228, 24 h, read-out: MBC>99.9. The procedure, abridged: as §5
The test system of data set [19] is Escherichia coli. In words: Antibacterial activity against Escherichia coli ATCC 25922 measured after 18 to 24 hrs in presence of NH4Cl. The data set is classed as functional.
Data set [20] in a line: Antibacterial activity against Salmonella pullorum ATCC 7913 measured after 24 hrs. The data set is classed as functional, Salmonella enterica subsp. enterica serovar Pullorum. The settings on record: Salmonella enterica, ATCC 7913, 24 h. The procedure, abridged:
as §4

In the next data set the test system is Pseudomonas aeruginosa. Nature of the data set: Antibacterial activity against Pseudomonas aeruginosa ATCC 27853 measured after 24 hrs. The data set is classed as functional. The settings on record: ATCC 27853, 24 h. In a few lines: as §4
The test system of data set [21] is Escherichia coli. Nature of the data set: Bactericidal activity against Escherichia coli 078 incubated for 24 hrs followed by replating on agar plate and measured after overnight incubation. The data set is classed as functional. The settings on record: Escherichia coli, 078, 24 h; read-out: MBC>99.9. The procedure, abridged:
as §6

With H-AARIILRIRFR-NH2, the MIC95 with Candida parapsilosis was 4 µM; in the data set with Escherichia coli [3], 16 µM; in the data set on Escherichia coli [4], 8 µM; in the data set on Staphylococcus aureus [5], 2 µM; with Salmonella typhimurium [6] it was 2 µM; in the data set on Staphylococcus aureus [7], 16 µM. The MIC95 in the data set with Candida albicans [8] is 8 µM; in the data set on Escherichia coli [11] it was 4 µM; with Candida albicans [13], 8 µM; with Escherichia coli [15], 4 µM; with Staphylococcus aureus [16], 2 µM; in the data set on Candida albicans [17], 64 µM. In addition, the results for the MIC95 (in the data set with Escherichia coli [19]; in data set [20]; in the data set on Pseudomonas aeruginosa) were 4 µM, 2 µM and 16 µM, respectively. Besides, the MBC (commonly the lowest tested concentration that kills the bacteria rather than only halting them) in the data set with Staphylococcus aureus [1] amounted to 4 µM; in the data set with Staphylococcus aureus [2], 4 µM; in the data set on Escherichia coli [9] it was 4 µM; with Escherichia coli [10] it was 4 µM; with Salmonella typhimurium [14], 8 µM; in [18], 4 µM. Also, in the data set with Escherichia coli [21], the MBC amounted to 4 µM. For the same substance, the MHC10 in the data set on Erythrocyte was found to be 128 µM. The selectivity ratio in [12] turned out to be 25.4.

Take H-AARIILRLRFR-NH2: the MIC95 against Candida parapsilosis amounted to 4 µM; in the data set with Escherichia coli [3] it was 16 µM; with Escherichia coli [4] it was 64 µM; against Staphylococcus aureus [5], 2 µM; in the data set with Salmonella typhimurium [6] it was 4 µM; in the data set on Staphylococcus aureus [7] it was 4 µM. The MIC95 with Candida albicans [8] worked out at 8 µM; against Escherichia coli [11], 4 µM; in the data set on Candida albicans [13], 8 µM; in the data set on Escherichia coli [15], 4 µM; against Staphylococcus aureus [16], 2 µM; with Candida albicans [17], 32 µM. The MIC95 with Escherichia coli [19] came to 4 µM; in [20] it was 4 µM; in the data set on Pseudomonas aeruginosa it was 8 µM. Further, the MBC stood at 4 µM with Staphylococcus aureus [1]; 4 µM with Staphylococcus aureus [2]; 8 µM with Escherichia coli [9]; 8 µM with Escherichia coli [10]; 8 µM in the data set with Salmonella typhimurium [14]; 4 µM in data set [18]. For the same substance, the MBC with Escherichia coli [21] worked out at 8 µM. The MHC10 in the data set with Erythrocyte was more than 128 µM. The selectivity ratio in data set [12] came to 50.8.

In the case of H-AARIILRRRFR-NH2, the MIC95 against Candida parapsilosis came to 64 µM; in the data set on Escherichia coli [3], 64 µM; in the data set on Escherichia coli [4], 128 µM; in the data set on Staphylococcus aureus [5], 16 µM; against Salmonella typhimurium [6], 32 µM; with Staphylococcus aureus [7] it was 128 µM. The MIC95 against Candida albicans [8] is 128 µM; in the data set on Escherichia coli [11] it was 16 µM; in the data set on Candida albicans [13], 128 µM; with Escherichia coli [15], 8 µM; in the data set on Staphylococcus aureus [16], 16 µM; in the data set with Candida albicans [17], more than 128 µM. In addition, the results for the MIC95 (in the data set with Escherichia coli [19]; in [20]; against Pseudomonas aeruginosa) were 8 µM, 16 µM and more than 128 µM, respectively. Moreover, the MBC with Staphylococcus aureus [1] was 32 µM; with Staphylococcus aureus [2], 64 µM; with Escherichia coli [9], 32 µM; with Escherichia coli [10] it was 16 µM; in the data set with Salmonella typhimurium [14], 16 µM; in data set [18], 32 µM. In addition, in the data set on Escherichia coli [21], the MBC was determined as 32 µM. Also, the MHC10 in the data set on Erythrocyte is more than 128 µM. Moreover, in [12], the selectivity ratio is 3.17.

For the origin of these results see ChEMBL document CHEMBL4350958, “Rational Design of Short Peptide Variants by Using Kunitzin-RE, an Amphibian-Derived Bioactivity Peptide, for Acquired Potent Broad-Spectrum Antimicrobial and Improved Therapeutic Potential of Commensalism Coinfection of Pathogens” (J Med Chem, 2019).
